According to ChEMBL document CHEMBL5058577, “EUbOPEN Chemogenomics Library 2 (Multiplex)” (2022):

Tested on: Fibroblast
Experiment: Multiplex assay against human fibroblast
Format: toxicity, cell-based
Method in brief: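 Values for tubulin, mitochondrial-mass and membrane-permeability phenotypes are per cents of cells with healthy nuclei. These cells were identified by CellPathfinder machine-learning gating of live cells that had been stained at seeding with Hoechst33342, BioTracker Green Microtubule Cytoskeleton Dye, MitoTracker Red and Annexin V Alexa Fluor 680 and imaged on a CQ1 microscope at 37°C and 5% CO2 after compound addition. The gating first set Hoechst high-intensity objects apart from normal cells, then split normal cells into healthy, pyknosed or fragmented nuclei, and pyknosed cells into mitotic or apoptotic.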

[1] = 12 h, 1 µM, compound concentration 1 uM, replicate 1
[2] = 12 h, 1 µM, compound concentration 1 uM, replicate 2
[3] = 12 h, 10 µM, compound concentration 10 uM, replicate 1
[4] = 12 h, 10 µM, compound concentration 10 uM, replicate 2
[5] = 24 h, 1 µM, compound concentration 1 uM, replicate 1
[6] = 24 h, 1 µM, compound concentration 1 uM, replicate 2
[7] = 24 h, 10 µM, compound concentration 10 uM, replicate 1
[8] = 24 h, 10 µM, compound concentration 10 uM, replicate 2
[9] = 48 h, 1 µM, compound concentration 1 uM, replicate 1
[10] = 48 h, 1 µM, compound concentration 1 uM, replicate 2
[11] = 48 h, 10 µM, compound concentration 10 uM, replicate 1
[12] = 48 h, 10 µM, compound concentration 10 uM, replicate 2

## CCCn1c(=O)c2[nH]c(C3CCCC3)nc2n(CCC)c1=O [1,3-DIPROPYL-8-CYCLOPENTYLXANTHINE [DPCPX]]
[1]
  Population Apoptotic (%): 38%
  Population Fragmented Nuclei (%): 10%
  Population Healthy Nuclei (%): 73%
  Population Hoechst High Intensity Objects (%): 3%
  Population Membrane Permeable-Phenotype (%): 0%
  Population Mitochondria Different-Phenotype (%): 1%
  Population Mitotic Cells (%): 61%
  Population Normal (%): 96%
  Population Pyknosed Nuclei (%): 15%
  Population Tubulin-Different-Phenotype (%): 29%
  Total Cell Count: 175
[2]
  Population Apoptotic (%): 30%
  Population Fragmented Nuclei (%): 25%
  Population Healthy Nuclei (%): 46%
  Population Membrane Permeable-Phenotype (%): 1%
  Population Mitochondria Different-Phenotype (%): 10%
  Population Mitotic Cells (%): 69%
  Population Pyknosed Nuclei (%): 28%
  Population Tubulin-Different-Phenotype (%): 50%
  Total Cell Count: 156
[3]
  Population Apoptotic (%): 58%
  Population Fragmented Nuclei (%): 18%
  Population Healthy Nuclei (%): 65%
  Population Hoechst High Intensity Objects (%): 3%
  Population Membrane Permeable-Phenotype (%): 0%
  Population Mitochondria Different-Phenotype (%): 10%
  Population Mitotic Cells (%): 41%
  Population Normal (%): 96%
  Population Pyknosed Nuclei (%): 17%
  Population Tubulin-Different-Phenotype (%): 47%
  Total Cell Count: 104
[4]
  Population Apoptotic (%): 25%
  Population Fragmented Nuclei (%): 32%
  Population Healthy Nuclei (%): 47%
  Population Hoechst High Intensity Objects (%): 6%
  Population Membrane Permeable-Phenotype (%): 12%
  Population Mitochondria Different-Phenotype (%): 3%
  Population Mitotic Cells (%): 75%
  Population Normal (%): 93%
  Population Pyknosed Nuclei (%): 20%
  Population Tubulin-Different-Phenotype (%): 59%
  Total Cell Count: 129
[5]
  Population Apoptotic (%): 50%
  Population Fragmented Nuclei (%): 13%
  Population Healthy Nuclei (%): 77%
  Population Hoechst High Intensity Objects (%): 2%
  Population Membrane Permeable-Phenotype (%): 0%
  Population Mitochondria Different-Phenotype (%): 2%
  Population Mitotic Cells (%): 50%
  Population Normal (%): 97%
  Population Pyknosed Nuclei (%): 9%
  Population Tubulin-Different-Phenotype (%): 30%
  Total Cell Count: 177
[6]
  Population Apoptotic (%): 75%
  Population Fragmented Nuclei (%): 30%
  Population Healthy Nuclei (%): 48%
  Population Hoechst High Intensity Objects (%): 3%
  Population Membrane Permeable-Phenotype (%): 4%
  Population Mitochondria Different-Phenotype (%): 12%
  Population Mitotic Cells (%): 24%
  Population Normal (%): 96%
  Population Pyknosed Nuclei (%): 21%
  Population Tubulin-Different-Phenotype (%): 54%
  Total Cell Count: 159
[7]
  Population Apoptotic (%): 63%
  Population Fragmented Nuclei (%): 17%
  Population Healthy Nuclei (%): 61%
  Population Hoechst High Intensity Objects (%): 3%
  Population Membrane Permeable-Phenotype (%): 6%
  Population Mitochondria Different-Phenotype (%): 9%
  Population Mitotic Cells (%): 36%
  Population Normal (%): 96%
  Population Pyknosed Nuclei (%): 22%
  Population Tubulin-Different-Phenotype (%): 49%
  Total Cell Count: 104
[8]
  Population Apoptotic (%): 20%
  Population Fragmented Nuclei (%): 35%
  Population Healthy Nuclei (%): 40%
  Population Hoechst High Intensity Objects (%): 6%
  Population Membrane Permeable-Phenotype (%): 8%
  Population Mitochondria Different-Phenotype (%): 4%
  Population Mitotic Cells (%): 79%
  Population Normal (%): 93%
  Population Pyknosed Nuclei (%): 24%
  Population Tubulin-Different-Phenotype (%): 63%
  Total Cell Count: 125
[9]
  Population Apoptotic (%): 72%
  Population Fragmented Nuclei (%): 16%
  Population Healthy Nuclei (%): 70%
  Population Hoechst High Intensity Objects (%): 2%
  Population Membrane Permeable-Phenotype (%): 0%
  Population Mitochondria Different-Phenotype (%): 1%
  Population Mitotic Cells (%): 27%
  Population Normal (%): 97%
  Population Pyknosed Nuclei (%): 12%
  Population Tubulin-Different-Phenotype (%): 35%
  Total Cell Count: 182
[10]
  Population Apoptotic (%): 47%
  Population Fragmented Nuclei (%): 39%
  Population Healthy Nuclei (%): 48%
  Population Hoechst High Intensity Objects (%): 7%
  Population Membrane Permeable-Phenotype (%): 5%
  Population Mitochondria Different-Phenotype (%): 12%
  Population Mitotic Cells (%): 52%
  Population Normal (%): 92%
  Population Tubulin-Different-Phenotype (%): 55%
  Total Cell Count: 170
[11]
  Population Apoptotic (%): 57%
  Population Fragmented Nuclei (%): 24%
  Population Healthy Nuclei (%): 55%
  Population Hoechst High Intensity Objects (%): 3%
  Population Membrane Permeable-Phenotype (%): 1%
  Population Mitochondria Different-Phenotype (%): 13%
  Population Mitotic Cells (%): 42%
  Population Normal (%): 96%
  Population Pyknosed Nuclei (%): 20%
  Population Tubulin-Different-Phenotype (%): 50%
  Total Cell Count: 98
[12]
  Population Apoptotic (%): 50%
  Population Fragmented Nuclei (%): 43%
  Population Healthy Nuclei (%): 45%
  Population Hoechst High Intensity Objects (%): 2%
  Population Membrane Permeable-Phenotype (%): 16%
  Population Mitochondria Different-Phenotype (%): 8%
  Population Mitotic Cells (%): 50%
  Population Normal (%): 97%
  Population Pyknosed Nuclei (%): 10%
  Population Tubulin-Different-Phenotype (%): 78%
  Total Cell Count: 136
